Screening data: PubChem BioAssay, several laboratories
In the library only some 9.4% were active in any assay of this set; here they are far more common.
SKKanGAS inh: S. pyogenes SKKanGAS growth inhibitors in kanamycin, primary screen, streptokinase expression inhibitor project, SKKanGAS strain, BacTiter-Glo luminescence | 6 h | inhibition, % at 7.5 µM | 1.3% of 300,000 active;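 active means mean replicate score, as percent of positive control median, at least 50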;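 further: strain carries kanamycin resistance gene driven by streptokinase promoter and grows in 40 µg/ml kanamycin; loss of luminescence reflects streptokinase promoter inhibition or plain growth inhibition; 0% = median of DMSO wells and 100% = positive control at its reference dose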
T cruzi repl: inhibitors of intracellular T. cruzi growth, primary screen, luminescence, NIH3T3 host cells | 1.4% of 300,000 active | T. cruzi beta-gal in NIH3T3, 90 h | inhibition, % (test concentration not listed);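 active means mean inhibition across valid replicates above about 55%, limit read from the data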;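 further: signal also drops with host cell toxicity which is not excluded here; 0% = plate median of DMSO wells and 100% = zero luminescence signal; higher percent means less beta-gal luminescence so fewer parasites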
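System: Mouse NIH/3T3 fibroblasts infected with β-gal-expressing T. cruzi Tulahuen C4 | Quantity: NIH/3T3 cells, 5,000 per well | Reagent: 5000 reporter trypomastigotes per well | Dosing: Compound pinned at 50 nL/well, DMSO | Schedule: 3 h host attachment, then at least 90 h co-culture | Detection: GalScreen luminescence, 60 min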
Mdm2 MdmX PPI: inhibitors of human Mdm2-MdmX association, primary screen, cell-based, luminescence, split luciferase, SaOS-2, uHTS | inhibition, % at 8 µM | SaOS-2 split-luciferase Mdm2/MdmX complementation | 3% of 330,000 active;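 active means inhibition of at least 50% at 8 µM in the primary screen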
Target sequence (O15151 whole entry, looked up): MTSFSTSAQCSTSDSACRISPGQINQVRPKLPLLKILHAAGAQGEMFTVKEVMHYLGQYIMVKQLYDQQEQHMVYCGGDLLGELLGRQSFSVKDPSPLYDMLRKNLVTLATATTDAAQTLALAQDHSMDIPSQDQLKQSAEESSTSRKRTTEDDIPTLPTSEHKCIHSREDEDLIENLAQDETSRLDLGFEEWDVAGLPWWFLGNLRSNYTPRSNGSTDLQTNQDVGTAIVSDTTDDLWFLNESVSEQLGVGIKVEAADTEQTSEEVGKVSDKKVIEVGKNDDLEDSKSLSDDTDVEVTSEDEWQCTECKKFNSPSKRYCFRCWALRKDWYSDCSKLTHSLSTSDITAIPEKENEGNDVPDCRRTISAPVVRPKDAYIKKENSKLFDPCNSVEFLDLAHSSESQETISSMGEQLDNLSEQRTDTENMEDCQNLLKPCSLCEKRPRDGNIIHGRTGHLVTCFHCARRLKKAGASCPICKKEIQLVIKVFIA
Target sequence (Q00987 whole entry, looked up): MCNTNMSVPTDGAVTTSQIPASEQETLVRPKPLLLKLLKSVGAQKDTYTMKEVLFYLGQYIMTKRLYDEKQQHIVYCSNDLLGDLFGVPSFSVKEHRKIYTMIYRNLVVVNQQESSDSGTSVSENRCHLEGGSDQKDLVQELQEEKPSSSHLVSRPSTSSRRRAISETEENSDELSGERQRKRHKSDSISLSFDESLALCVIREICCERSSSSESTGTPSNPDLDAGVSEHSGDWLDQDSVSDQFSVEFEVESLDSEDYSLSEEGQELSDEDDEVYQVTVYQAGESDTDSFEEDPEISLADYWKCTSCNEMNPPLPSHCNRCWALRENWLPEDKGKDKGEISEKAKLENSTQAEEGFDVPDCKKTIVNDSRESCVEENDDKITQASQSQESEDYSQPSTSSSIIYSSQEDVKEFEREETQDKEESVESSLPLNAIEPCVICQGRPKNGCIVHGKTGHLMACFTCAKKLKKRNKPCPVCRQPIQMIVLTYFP
Beta cell apopt: inhibitors of cytokine-induced beta cell apoptosis, primary screen, luminescence; 0.8% of 300,000 active; protection from apoptosis, % (concentration not given with the values); INS-1E cytokine-induced death, ATP luminescence, 48 h; percent of positive-control rescue, neutral wells zero; AID 435005, 2010;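 active means Every replicate reaches about 75%, or at least half do and their mean reaches it too, limit read from the data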;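 further: 0% = cytokine-treated negative control wells and 100% = positive control rescue; higher means more ATP so stronger rescue from cytokine killing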
L major viab: Leishmania major promastigote growth inhibition, primary screen; inhibition, % at 10 µM; 9% of 200,000 active; AID 1063, 2008; Leishmania major promastigotes, resazurin fluorescence viability; in the data active means inhibition above about 50%;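 further: promastigotes grown with compound for 44 hours at 28 °C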
CSC inhib: cancer stem cell viability inhibitors, primary screen, luminescence; cancer stem cell-like cells viability; inhibition, % at 7.5 µM; 1.1% of 300,000 active; AID 2717, 2010; in the data active means inhibition above about 75%; tested in HMLE shEcad cells
An asterisk follows results filed as active.

Results for CCOc1cc(OCC)nc(S(C)(=O)=O)n1 ?
SKKanGAS inh: -7.9; T cruzi repl: 9.1; Mdm2 MdmX PPI: 0.1; Beta cell apopt: -7.2; L major viab: 7.6; CSC inhib: -4.6

How did CC1CCCCC1NC(=O)CNC(=O)c1cccs1 (stereo unspecified) do in these assays?
SKKanGAS inh: -12.1; T cruzi repl: -2.0; Mdm2 MdmX PPI: -13.7; Beta cell apopt: -0.9; CSC inhib: -4.2

How did CC(=O)N1CCOc2ccc(S(=O)(=O)NCc3ccc(F)cc3)cc21 do in these assays?
SKKanGAS inh: -2.1; T cruzi repl: -4.7; Mdm2 MdmX PPI: 4.4; CSC inhib: -8.5

What do the screens show for `COc1ccc(OC2C(=O)N(Cc3ccc4c(c3)OCO4)C2c2sccc2C)cc1` (stereo unspecified)?
SKKanGAS inh: -6.2; T cruzi repl: 39.8; Mdm2 MdmX PPI: 12.4; Beta cell apopt: 10.3; L major viab: 92.0*; CSC inhib: 117.0*

How did COc1cc(CNC2CCCC2)cc(Br)c1OCC(=O)Nc1ccccc1C do in these assays?
SKKanGAS inh: 6.8; T cruzi repl: 27.2; Mdm2 MdmX PPI: -26.0; Beta cell apopt: 2.1; L major viab: 99.5*; CSC inhib: 16.5

What do the screens show for `COc1ccc(NS(=O)(=O)c2csc(C(N)=O)c2)cc1`?
SKKanGAS inh: 3.0; T cruzi repl: -6.9; Mdm2 MdmX PPI: 30.2; Beta cell apopt: -7.2; CSC inhib: -21.1

What do the screens show for `CCc1ccc(C2=NNC(=Nc3cccc(S(=O)(=O)N(C)C)c3)SC2)cc1`?
SKKanGAS inh: 17.8; T cruzi repl: 41.3; Mdm2 MdmX PPI: 36.0; Beta cell apopt: 120.2*; L major viab: -1.7; CSC inhib: 10.0

Results for CC(OC(=O)CNC(=O)C1CCCCC1)C(=O)NCc1ccccc1 (stereo unspecified) ?
Mdm2 MdmX PPI: 3.2; Beta cell apopt: -2.5; CSC inhib: 3.6

How did Cc1ccc(C)c(NS(=O)(=O)c2cc(C(=O)NCc3ccco3)ccc2C)c1 do in these assays?
SKKanGAS inh: -5.5; T cruzi repl: 10.3; Mdm2 MdmX PPI: 16.8; Beta cell apopt: -2.8; L major viab: 99.6*; CSC inhib: 0.5

Results for FC(F)(F)c1ccccc1/C=N/n1c(C2CCCCC2)n[nH]c1=S ?
SKKanGAS inh: 56.0*; T cruzi repl: -7.0; Mdm2 MdmX PPI: 0.5

How did CC1=NN(C(N)=S)C(=O)C1N=Nc1ccc(C)cc1C (stereo unspecified) do in these assays?
SKKanGAS inh: 4.2; T cruzi repl: 38.1; Mdm2 MdmX PPI: -117.0; Beta cell apopt: 33.9; L major viab: 59.9*; CSC inhib: -14.3

What do the screens show for `CCC(c1nnnn1Cc1ccccc1)N1CCN(c2ccccc2)CC1` (stereo unspecified)?
SKKanGAS inh: -0.3; T cruzi repl: 10.1; Mdm2 MdmX PPI: 5.9; Beta cell apopt: -7.8; L major viab: 38.3; CSC inhib: 1.0

Results for CCn1c(SCC(=O)Nc2ccc3c(c2)c2ccccc2n3CC)nnc1-c1cnccn1 ?
SKKanGAS inh: 7.7; T cruzi repl: inconclusive; Mdm2 MdmX PPI: -5.7; L major viab: 98.7*

Results for Cc1c(NC2(C#N)CCCCC2)c(=O)n(-c2ccccc2)n1C ?
SKKanGAS inh: -3.2; T cruzi repl: -8.0; Mdm2 MdmX PPI: -2.9; Beta cell apopt: -5.7; L major viab: -4.1; CSC inhib: -17.4

How did CC(=O)O/N=C/c1c(N2CCOCC2)n(C)c2ccccc12 do in these assays?
SKKanGAS inh: 3.8; T cruzi repl: 61.0*; Mdm2 MdmX PPI: 49.3; Beta cell apopt: 1.0; L major viab: 99.3*; CSC inhib: -14.7

How did Cc1cccnc1CN1CCN(Cc2nc(Cc3cccc(F)c3)no2)CC1 do in these assays?
SKKanGAS inh: 8.7; T cruzi repl: 12.4; Mdm2 MdmX PPI: 1.8; Beta cell apopt: -5.6; L major viab: -2.8; CSC inhib: 7.7

What do the screens show for `CC1CN(CCC(=O)Nc2ccc3c(c2)CCC3)CC(C)O1` (stereo unspecified)?
SKKanGAS inh: -0.6; T cruzi repl: 3.5; Mdm2 MdmX PPI: 0.6; Beta cell apopt: -4.4; L major viab: 85.5*; CSC inhib: -12.0

Results for c1cncc(-c2nc(NCCCN3CCOCC3)c3c4c(sc3n2)CCC4)c1 ?
SKKanGAS inh: -1.5; T cruzi repl: 73.3*; Mdm2 MdmX PPI: -3.3; Beta cell apopt: 7.7; L major viab: 67.9*; CSC inhib: -20.5

Results for Cc1cc(C(=O)COc2cccnc2[N+](=O)[O-])c(C)n1-c1ccccc1 ?
SKKanGAS inh: 4.9; T cruzi repl: -3.3; Mdm2 MdmX PPI: 49.3; Beta cell apopt: -2.7; L major viab: 50.6*; CSC inhib: 0.8

How did COc1cc(C(=O)N/C(=C\c2cn(C)c3ccccc23)C(=O)NCCCn2ccnc2)cc(OC)c1OC do in these assays?
SKKanGAS inh: -2.3; T cruzi repl: -19.2; Mdm2 MdmX PPI: -8.6; Beta cell apopt: -0.4; CSC inhib: -3.7

How did Cc1cccc(N(CC(=O)N2CCc3ccccc3C2)S(C)(=O)=O)c1C do in these assays?
SKKanGAS inh: -3.6; T cruzi repl: 8.7; Mdm2 MdmX PPI: 5.5; Beta cell apopt: -6.6; CSC inhib: -19.7

Results for COc1cc(/C=C/C(=O)OCC(=O)NCCC2=CCCCC2)cc(OC)c1OC ?
Mdm2 MdmX PPI: -16.2; Beta cell apopt: -12.8; CSC inhib: -9.0

Results for CCC(C)n1c(SCC(=O)NC2CCCC2)nc2ccccc2c1=O (stereo unspecified) ?
SKKanGAS inh: -3.4; T cruzi repl: -4.6; Mdm2 MdmX PPI: -10.2; Beta cell apopt: -7.4; CSC inhib: -7.0

Results for CCOC(=O)c1cc(C)n(CCCN2CCOCC2)c1C ?
SKKanGAS inh: 7.6; T cruzi repl: -4.5; Mdm2 MdmX PPI: 3.9; Beta cell apopt: -5.7; L major viab: 90.3*; CSC inhib: -6.3

What do the screens show for `O=S(=O)(NC1c2cccc3cccc(c23)C1Sc1ncccn1)c1ccc(Cl)cc1` (stereo unspecified)?
SKKanGAS inh: 16.7; T cruzi repl: 31.2; Mdm2 MdmX PPI: 8.0; Beta cell apopt: 26.9; L major viab: 83.2*; CSC inhib: 36.4

How did COc1ccc(C)cc1NC(=O)CCCN1C(=S)NC(C)(C)CC1C (stereo unspecified) do in these assays?
SKKanGAS inh: -3.2; T cruzi repl: -10.4; Mdm2 MdmX PPI: -5.4; Beta cell apopt: -1.8; L major viab: -2.8; CSC inhib: 11.1

Results for C/C(=N\NC(=O)CCc1ccc(S(=O)(=O)N2CCOCC2)cc1)c1ccc(Br)cc1 ?
SKKanGAS inh: -7.1; T cruzi repl: 24.6; Mdm2 MdmX PPI: 1.8; Beta cell apopt: 1.4; L major viab: 5.1; CSC inhib: -8.3

How did CC(=O)Nc1ccc(S(=O)(=O)NCC(=O)OCC(=O)NC23CC4CC(CC(C4)C2)C3)cc1 do in these assays?
SKKanGAS inh: -5.6; T cruzi repl: -2.7; Mdm2 MdmX PPI: -2.5; Beta cell apopt: -16.2; L major viab: 51.1*; CSC inhib: -6.6
